Measured values taken from ChEMBL document CHEMBL4406918, “Inhibitory Effects of Multivalent Polypeptides on the Proliferation and Metastasis of Breast Cancer Cells” (ACS Med Chem Lett, 2019).
Active and inactive are the calls of the source. The rule behind the calls is not given here. Where a SMILES comes first, the peptide text is derived from it.

Legend:
4T1 [1] = assay: Inhibition of metastasis in mouse 4T1 cells assessed as disruption in F-actin arrangement at 0.2 mM incubated for 24 hrs by Hoechst 33342 staining based confocal laser scanning microscopic method; format: functional, cell-based
In short: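 After 24 h at 0.2 mM, 4T1 cells were stained for F-actin with Alexa Fluor 488 phalloidin and for nuclei with Hoechst 33342, then imaged by fluorescence for cytoskeletal arrangement and cell morphology.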

4T1 [2] = assay: Induction of apoptosis in mouse 4T1 cells at 0.8 mM incubated for 24 hrs by PI staining based inverted microscopic method; format: functional, cell-based
In short: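 Live–dead staining of 4T1 cells after 24 h exposure, with PI uptake imaged microscopically. A higher 0.8 mM dose was also tested.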

4T1 [3] = assay: Antitumour activity against mouse 4T1 cells xenografted in BALB/c mouse assessed as inhibition in tumor growth at 10 mg/kg administered intratumorally and measured every 3 days for 24 days; format: functional, organism-based
In short: (§1)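 BALB/c mice bearing subcutaneous 4T1 tumours received 6 doses of 10 mg/kg, with equal YSL-monomer molar amounts across compounds and saline as control. Tumour volume growth curves and body weights were tracked. Mean ± SD, n = 5.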

[4] = Toxicity in BALB/c mouse xenografted with mouse 4T1 cells assessed as change in blood urea nitrogen level at 10 mg/kg administered intratumorally and measured after 24 days; format: organism-based; settings: in vivo, other, 576 h
4T1 [5] = assay: Induction of cell cycle arrest in mouse 4T1 cells assessed as accumulation at S phase at 0.4 mM incubated for 24 hrs by PI staining based flow cytometric analysis (Rvb =42.35%); format: functional
[6] = Toxicity in BALB/c mouse xenografted with mouse 4T1 cells assessed as induction of morphological lesions in spleen at 10 mg/kg administered intratumorally and measured after 24 days by H and E staining based inverted optical microscopic method; format: organism-based; settings: in vivo, other, 576 h
4T1 [7] = assay: Antiproliferative activity against mouse 4T1 cells assessed as cell death at 0.2 mM incubated for 24 hrs by MTT assay relative to control; format: functional
In short: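 Mouse 4T1 breast cancer cells exposed for 24 h (doses include 0.1 and 0.2 mM), then read by MTT for viability or cell death. Mean ± SD, n = 6.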

4T1 [8] = assay: Induction of apoptosis in mouse 4T1 cells assessed as early apoptotic cells at 0.4 mM incubated for 24 hrs by Annexin V-FITC/PI based FACS analysis (reference value: 0.76%); format: functional
4T1 [9] = assay: Antitumour activity against mouse 4T1 cells xenografted in BALB/c mouse assessed as increase in damage of tumor tissue at 10 mg/kg administered intratumorally and measured after 24 days by H and E staining based inverted optical microscopic method; format: functional, organism-based
In short: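 Tumours from 4T1-bearing BALB/c mice given 6 doses of 10 mg/kg (saline control) were sectioned and stained with H&E, plus CD31, Ki-67 and TUNEL.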

4T1 [10] = assay: Induction of apoptosis in mouse 4T1 cells assessed as viable cells at 0.4 mM incubated for 24 hrs by Annexin V-FITC/PI based FACS analysis (reference value: 92.2%); format: functional; settings: 4T1, 24 h, read-out: Activity
4T1 [11] = assay: Antitumour activity against mouse 4T1 cells xenografted in BALB/c mouse assessed as reduction in number of lung tumor metastatic nodules at 10 mg/kg administered intratumorally and measured after 24 days by H and E staining based inverted optical microscopic method; format: functional, organism-based
In short: (§2)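 After 6 doses of 10 mg/kg to 4T1 tumour-bearing BALB/c mice (saline control), lungs were photographed whole and examined histopathologically for the number and size of metastatic nodules.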

4T1 [12] = assay: Induction of cell cycle arrest in mouse 4T1 cells assessed as accumulation at G2/M phase at 0.4 mM incubated for 24 hrs by PI staining based flow cytometric analysis (reference value: 19.82%); format: functional
[13] = Toxicity in BALB/c mouse xenografted with mouse 4T1 cells assessed as induction of morphological lesions in heart at 10 mg/kg administered intratumorally and measured after 24 days by H and E staining based inverted optical microscopic method; format: organism-based; settings: in vivo, other, 576 h
4T1 [14] = assay: Antiinvasive activity in mouse 4T1 cells assessed as inhibition of cell invasion at 0.2 mM incubated for 24 hrs by crystal violet staining based matrigel invasion assay relative to control; format: functional; settings: 4T1, 24 h
In short: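 4T1 cells, Matrigel-coated Transwell invasion with 0.2 mM compound. Invasion rate comes from counting cells on the underside of the Matrigel-coated porous membrane, relative to untreated control. Mean ± SD, n = 3.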

[15] = Toxicity in BALB/c mouse xenografted with mouse 4T1 cells assessed as induction of morphological lesions in liver at 10 mg/kg administered intratumorally and measured after 24 days by H and E staining based inverted optical microscopic method; format: organism-based; settings: in vivo, other, 576 h
[16] = Toxicity in BALB/c mouse xenografted with mouse 4T1 cells assessed as induction of morphological lesions in kidney at 10 mg/kg administered intratumorally and measured after 24 days by H and E staining based inverted optical microscopic method; format: organism-based; settings: in vivo, other, 576 h
Erythrocyte = assay: Hemolytic activity in BALB/c mouse RBC at 3.2 mM incubated for 2 hrs by UV-Vis spectrophotometric analysis; format: ADME, cell-based; settings: 3200 µM
In short: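 Hemolysis assay on red blood cells with dendrimers up to 3.2 mM. Result is expressed as hemolysis rate, with under 5% taken as acceptable.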

4T1 [17] = assay: Inhibition of cell migration in mouse 4T1 cells assessed as migration frequency at 0.2 mM incubated for 24 hrs by crystal violet staining based transwell assay relative to control; format: functional; design: scale not given: the % may be the effect or the level left
In short: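 4T1 cells, Transwell migration with 24 h exposure to 0.2 mM. Migration rate comes from counting cells on the bottom of the porous membrane. Mean ± SD, n = 3.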

[18] = Stability in fetal bovine serum assessed as drug degradation measured for 12 hrs by RP-HPLC analysis; format: ADME, cell-free, Bos taurus; settings: cattle, read-out: Drug degradation
In short: (§3)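 Peptides incubated in serum for up to 12 h. Degradation is followed as the percentage of intact YSL remaining at time points including 4 and 12 h.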

4T1 [19] = assay: Induction of apoptosis in mouse 4T1 cells assessed as necrotic cells at 0.4 mM incubated for 24 hrs by Annexin V-FITC/PI based FACS analysis (reference value: 0.47%); format: functional
4T1 [20] = assay: Inhibition of cell migration in mouse 4T1 cells assessed as wound closure rate at 0.2 mM measured up to 36 hrs by inverted optical microscopic method based wound healing assay (reference value: 82%); format: functional; design: scale not given: the % may be the effect or the level left
[21] = Stability in fetal bovine serum assessed as drug degradation measured for 4 hrs by RP-HPLC analysis; format: ADME, cell-free, Bos taurus; settings: cattle, read-out: Drug degradation; in short: as §3
4T1 [22] = assay: Induction of apoptosis in mouse 4T1 cells assessed as late apoptotic cells at 0.4 mM incubated for 24 hrs by Annexin V-FITC/PI based FACS analysis (reference value: 6.62%); format: functional
[23] = Toxicity in BALB/c mouse xenografted with mouse 4T1 cells assessed as change in body weight at 10 mg/kg administered intratumorally and measured after 24 days; format: organism-based; settings: in vivo, other, 576 h; in short: as §1
4T1 [24] = assay: Antiproliferative activity against mouse 4T1 cells at 0.1 mM incubated for 24 hrs by MTT assay; format: functional, cell-based
[25] = Toxicity in BALB/c mouse xenografted with mouse 4T1 cells assessed as change in serum creatinine level at 10 mg/kg administered intratumorally and measured after 24 days; format: organism-based; settings: in vivo, other, 576 h
4T1 [26] = assay: Antitumour activity against mouse 4T1 cells xenografted in BALB/c mouse assessed as reduction in size of lung tumor metastatic nodules at 10 mg/kg administered intratumorally and measured after 24 days by H and E staining based inverted optical microscopic method; format: functional, organism-based; in short: as §2
4T1 [27] = assay: Induction of cell cycle arrest in mouse 4T1 cells assessed as accumulation at G0/G1 phase at 0.4 mM incubated for 24 hrs by PI staining based flow cytometric analysis (reference value: 37.78%); format: functional

COC(=O)[C@H](CC(C)C)NC(=O)[C@H](CO)NC(=O)[C@@H](N)Cc1ccc(O)cc1 (H-Tyr-Ser-Leu-OMe)
F-actin disruption (qualitative) (4T1 [1]): Active | Activity (4T1 [2]): Active | Activity (4T1 [3]): Active | Activity [4]: Non-Toxic | Activity (4T1 [5]): 42.35% | Activity [6]: Non-Toxic | Activity (4T1 [7]): 2% | Activity (4T1 [8]): 0.88% | Activity (4T1 [9]): Active | viability at 400 µM (4T1 [10]): 87.6% | Activity (4T1 [11]): Active | Activity (4T1 [12]): 48.48% | Activity [13]: Non-Toxic | inhibition at 200 µM (4T1 [14]): 92% | Activity [15]: Non-Toxic | Activity [16]: Non-Toxic | Activity (Erythrocyte): Non-Toxic | Activity (4T1 [17]): 82% | metabolised at 12 h [18]: 100% | Activity (4T1 [19]): 1.23% | Activity (4T1 [20]): 80% | metabolised at 4 h [21]: 60% | Activity (4T1 [22]): 10.3% | Activity [23]: Non-Toxic | Activity (4T1 [24]): inactive | Activity [25]: Non-Toxic | Activity (4T1 [26]): Active | Activity (4T1 [27]): 37.41%
